UCH37 inh: human UCH37 deubiquitinating enzyme inhibition. actives 0.33% (n = 330,000). Q9Y5K5. inhibition, % (test concentration not listed). purified proteasome/UCH37, Ub-AMC cleavage fluorescence;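 active = mean inhibition over replicate wells above about 20%, limit read from the data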
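Material: human UCH37 enzyme supplied as purified proteasome complex / Amount: 0.15 nM proteasome as dispensed / Buffer or medium: pH 7.4 Tris-HCl (50 mM) with ovalbumin, ATP-MgCl2, DTT / Times: preincubation 30 min, reaction 25 min, room temperature / Technique: AMC fluorescence from Ub-AMC cleavage, excitation 355 nm, emission 460 nm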
SUMO HTRF inh: inhibitors of human SUMOylation (UBC9) | P63279 | HTRF SUMOylation assay, SAE1/SAE2 + UBC9, in vitro | inhibition, % at 35 µM | actives 0.36% (n = 290,000) | AID 2006; in the data active = inhibition above about 50%, passing the limit was not always enough
Fh CTSL1 inh: blocks F. hepatica cathepsin L1 in PFM18AAP counter-screen. recombinant F. hepatica cathepsin L1, Z-Leu-Arg-MCA fluorescence. inhibition, % at 5.96 µM. actives 0.49% (n = 300,000). AID 1906;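 active = inhibition above the mean of all tested compounds plus 3 SD, set per screening campaign, cut at about 17% in these data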
Neddyl block: blocks human cullin neddylation; TR-FRET cullin neddylation, biochemical; actives 0.58% (n = 360,000); P61081+Q13564; AID 651699; inhibition, % at 25 µM; in the data active = inhibition above about 36%
Target sequence (P61081 whole entry, looked up): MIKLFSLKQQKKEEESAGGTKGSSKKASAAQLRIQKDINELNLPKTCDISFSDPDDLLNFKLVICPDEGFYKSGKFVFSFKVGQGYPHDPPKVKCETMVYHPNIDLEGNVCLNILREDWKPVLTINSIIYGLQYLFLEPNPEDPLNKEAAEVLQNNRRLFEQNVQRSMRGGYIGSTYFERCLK
Target sequence (Q13564 whole entry, looked up): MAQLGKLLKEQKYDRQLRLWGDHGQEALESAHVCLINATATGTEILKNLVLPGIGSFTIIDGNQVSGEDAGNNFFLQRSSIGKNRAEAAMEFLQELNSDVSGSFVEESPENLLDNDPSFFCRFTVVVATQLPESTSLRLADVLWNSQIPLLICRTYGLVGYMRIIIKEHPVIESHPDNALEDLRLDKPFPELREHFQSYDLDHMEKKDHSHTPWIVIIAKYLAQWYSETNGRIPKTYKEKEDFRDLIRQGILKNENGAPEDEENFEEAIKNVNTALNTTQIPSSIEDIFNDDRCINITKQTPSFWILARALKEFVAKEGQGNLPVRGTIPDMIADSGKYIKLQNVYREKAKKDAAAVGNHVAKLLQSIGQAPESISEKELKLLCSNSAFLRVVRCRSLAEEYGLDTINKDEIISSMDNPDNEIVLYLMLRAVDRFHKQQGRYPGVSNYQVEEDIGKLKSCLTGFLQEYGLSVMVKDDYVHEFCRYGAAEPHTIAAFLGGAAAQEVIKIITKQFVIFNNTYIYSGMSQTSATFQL
Of the large screens only hits and unclear results are named; the others gave an inactive call. Shown are actives, neighbours in structure and some others; about 1.4% of the full set was active somewhere.

O=C(NN=CC1C(=O)NC(=S)N(c2ccccc2)C1=O)c1cc(Br)c(O)c(Br)c1 (centres undefined)	none (no result: SUMO HTRF inh, Fh CTSL1 inh, Neddyl block)
Cc1ccc(S(=O)(=O)NCCC(=O)Nc2ccc(Cl)cc2C(=O)c2ccccc2)cc1	none
Cc1ccc(S(=O)(=O)N2CC2(C)CCl)cc1 (centres undefined)	Fh CTSL1 inh 20
COc1ccc(Cn2c(N)c(C(=O)NCc3ccco3)c3nc4ccccc4nc32)cc1	none (not shown: Neddyl block)
Cc1cc(C)cc(N2C(=O)/C(=C\c3ccc(N4CCN(C)CC4)o3)C(=O)NC2=S)c1	UCH37 inh 24
CCN1CCN(Cc2cccnc2)CC1	Fh CTSL1 inh 19
C/C(=N\Nc1cccc2ccccc12)c1c(O)n(Cc2ccccc2)c(=O)[nH]c1=O	SUMO HTRF inh 52
Cc1cc(O)c2c(c1)C(=O)C13C(=C2O)C(=O)[C@H]2[C@@H](O)[C@@H]1[C@H]1[C@H](O)[C@@H]3C(=O)C3=C(O)c4c(O)cc(C)cc4C(=O)C312 (some centres undefined)	UCH37 inh 28 (no result: SUMO HTRF inh)
C#C[C@@]1(O)CCC2C3CCC4=CC(=NOCC(=O)NC(C(=O)O)C(C)O)CC[C@]4(C)C3CC[C@@]21C (some centres undefined)	none (no result: SUMO HTRF inh, Fh CTSL1 inh, Neddyl block)
C[C@@H]1O[C@@H](O[C@@H]2C=C3CC[C@@H]4C(CC[C@]5(C)[C@@H](c6ccc(=O)oc6)CC[C@]45O)[C@@]3(C)CC2)[C@H](O)[C@H](O)[C@H]1O (some centres undefined)	none (no result: SUMO HTRF inh, Fh CTSL1 inh)
CC(C)OC(=O)c1c(N)n(CC2CCCO2)c2nc3ccccc3nc12 (centres undefined)	none (not shown: Neddyl block)
C/C(=N\NC(=O)c1ccccc1)c1c(O)n(Cc2ccccc2)c(=O)[nH]c1=O	none
COc1ccc(C(=O)ON=C(C(N)=O)P(=O)(OC(C)C)OC(C)C)cc1	none (no result: SUMO HTRF inh, Fh CTSL1 inh, Neddyl block)
CC1=C[C@@H]2c3cccc4[nH]cc(c34)C[C@H]2N(C)C1	none (no result: UCH37 inh)
CCOC(=O)C(NC(=O)CCl)(Nc1ccc(C(O)(C(=O)OCC)C(F)(F)F)cc1)C(F)(F)F (centres undefined)	Fh CTSL1 inh 35
CC[C@@]1(O)C(=O)OCc2c1cc1n(c2=O)Cc2cc3ccccc3nc2-1	none (no result: UCH37 inh, Neddyl block)
Cc1ccc(S(=O)(=O)N[C@@H](CCCCN)C(=O)CCl)cc1	Fh CTSL1 inh 85 (no result: SUMO HTRF inh)
O=C(c1cccn2c(=O)c3cc(Br)ccc3nc12)N1CCC2(CC1)OCCO2	none (not shown: Neddyl block)
COc1cc(C=NNC(=O)CN2CC(c3ccccc3)CC2=O)ccc1OC(=O)N(C)C (centres undefined)	none (no result: SUMO HTRF inh, Fh CTSL1 inh, Neddyl block)
CCCOP(=O)(OCCC)C(NC(=O)c1cc(OC)c(OC)c(OC)c1)c1ccccc1 (centres undefined)	Fh CTSL1 inh 17
Nc1c(C(=O)NCc2ccco2)c2nc3ccccc3nc2n1Cc1ccccc1	SUMO HTRF inh 101 (not shown: Neddyl block)
CC12CN3CCN(CC(C3)C1=NNC(N)=O)C2	none (no result: SUMO HTRF inh, Fh CTSL1 inh, Neddyl block)
CC(C)OCCCNC(=O)c1c(N)n(CC2CCCO2)c2nc3ccccc3nc12 (centres undefined)	SUMO HTRF inh 98 (not shown: Neddyl block)
CCCCCC(=NO)c1c(C)[nH]c2ccccc12	none (no result: SUMO HTRF inh, Fh CTSL1 inh, Neddyl block)
CNC(=O)ON=C(N)Cc1csc2ccccc12	none (no result: SUMO HTRF inh, Fh CTSL1 inh, Neddyl block)
CCn1nc(-c2cccs2)nc2c(=O)n(C)c(=O)nc1-2	UCH37 inh 95, SUMO HTRF inh 101 (no result: Fh CTSL1 inh)
CN1CCN(c2ccc([N+](=O)[O-])c(NN=C3CN4CCC3CC4)c2)CC1	none (no result: SUMO HTRF inh, Fh CTSL1 inh, Neddyl block)
COc1ccc(N2CCN(Cc3nc4ccccc4[nH]3)CC2)cc1	Fh CTSL1 inh 17
CCOC(=O)Cn1cc(C(=O)c2ccccc2F)c2ccccc21	none
Cc1ccsc1C(=O)C1CCCN(Cc2ccc(-n3cccn3)cc2)C1 (centres undefined)	SUMO HTRF inh 65
C[C@@H]1O[C@@H](O[C@@H]2C=C3CCC4C(CC[C@]5(C)[C@@H](c6ccc(=O)oc6)CC[C@]45O)[C@@]3(C)CC2)[C@H](O)[C@H](O)[C@H]1O (some centres undefined)	Fh CTSL1 inh 25 (no result: SUMO HTRF inh)
CCCCn1c(NS(=O)(=O)c2ccc(C)cc2)c(C(=O)OCC)c2nc3ccccc3nc21	SUMO HTRF inh 99 (not shown: UCH37 inh, Neddyl block)
O=C(c1ccc2nc(-c3ccco3)c(-c3ccco3)nc2c1)N1CCC2(CC1)OCCO2	Fh CTSL1 inh 17
COC(=O)C1=C(c2ccc(F)cc2F)C[C@@H]2CC[C@H]1N2C(=O)NCCNC(C)=O	UCH37 inh 25 (no result: SUMO HTRF inh, Fh CTSL1 inh)
COc1ccccc1/C=C1/C(=NO)C2CCN1CC2	none (no result: SUMO HTRF inh, Fh CTSL1 inh, Neddyl block)
CCCc1cc(=O)oc2cc(OCC(=O)N3CCC(C(=O)O)(c4ccccc4)CC3)ccc12	Neddyl block 41
CCCNC(=O)c1c(N)n(CC2CCCO2)c2nc3ccccc3nc12 (centres undefined)	SUMO HTRF inh 102 (not shown: Neddyl block)
CCOC(=O)Cn1cc([N+](=O)[O-])nc1[N+](=O)[O-]	Fh CTSL1 inh 18
COC(=O)C1=C(c2cc3ccccc3o2)C[C@@H]2CC[C@H]1N2C(=O)NCCO	UCH37 inh 27 (no result: SUMO HTRF inh)
C[C@H]1CCCC=CC2C[C@H](O)CC2[C@H](O)C=CC(=O)O1 (some centres undefined)	none (no result: SUMO HTRF inh, Fh CTSL1 inh, Neddyl block)
Nc1c(C(=O)NCc2ccco2)c2nc3ccccc3nc2n1Cc1ccc(F)cc1	SUMO HTRF inh 100 (not shown: Neddyl block)
CC1=CC2C=C(C)C(C)C3C(CC(C)C)NC(=O)C23C(=O)C=CC(O)C(O)CC1 (centres undefined)	none (no result: SUMO HTRF inh, Fh CTSL1 inh, Neddyl block)
O=C(c1cccn2c(=O)c3ccc(Cl)cc3nc12)N1CCC2(CC1)OCCO2	SUMO HTRF inh 58 (not shown: Neddyl block)
O=C(NN=C1CN2CCC1CC2)c1cccc(O)c1	none (no result: SUMO HTRF inh, Fh CTSL1 inh, Neddyl block)
CCC1(OC(=O)CN)C(=O)OCc2c1cc1n(c2=O)Cc2cc3ccccc3nc2-1 (centres undefined)	SUMO HTRF inh 57
COP(=O)(OC)C(C=O)=NNc1ccc([N+](=O)[O-])cc1	UCH37 inh 20 (no result: SUMO HTRF inh, Fh CTSL1 inh, Neddyl block)
CCCCn1c(N)c(C(=O)OCCOC)c2nc3ccccc3nc21	SUMO HTRF inh 67 (not shown: Neddyl block)
CCCc1cc(=O)oc2cc(OCC(=O)N3CCN(Cc4ccc5c(c4)OCO5)CC3)ccc12	none
CCCNC(=O)N1[C@H]2CC[C@@H]1C(C(=O)OC)=C(c1ccc(F)cc1F)C2	none (no result: SUMO HTRF inh, Fh CTSL1 inh)
CC(=O)O[C@@H]1C=C[C@](C)(O)C[C@@H](C)CC=C[C@H]2[C@H](O)[C@@](C)(O)[C@@H](C)[C@H]3[C@H](Cc4ccccc4)NC(=O)[C@@]312	none (no result: SUMO HTRF inh, Fh CTSL1 inh, Neddyl block)
COc1ccc(C(=O)N2CCC3(CC2)OCCO3)cc1	none
CCCOc1ccccc1C1SCC(=O)Nc2c1c(=O)[nH]n2C(C)CCC (centres undefined)	none
CN1C[C@H](CO)C=C2c3cccc4[nH]cc(c34)C[C@H]21	SUMO HTRF inh 65 (not shown: Neddyl block)
CCOC(=O)c1cc(C(O)(C(=O)OC)C(F)(F)F)c(N=CN(C)C)o1 (centres undefined)	none (no result: SUMO HTRF inh, Fh CTSL1 inh, Neddyl block)
NC(=N[N+](=O)[O-])N1CCN(C(=O)OC2CCCC2)CC1	none (no result: SUMO HTRF inh, Fh CTSL1 inh, Neddyl block)
CCCC(C)n1[nH]c(=O)c2c1NC(=O)CSC2c1ccc(OC)cc1 (centres undefined)	UCH37 inh 20
CC(=O)Nc1ccc([As](=O)(O)c2ccc([N+](=O)[O-])cc2)cc1	none
CCN1CCN(Cc2ccc(OC(F)(F)F)cc2)CC1	none
COC(=O)C1C2c3ccccc3OC1(C)N=c1sc(=Cc3cnn(C)c3)c(=O)n12 (centres undefined)	none (no result: SUMO HTRF inh, Fh CTSL1 inh, Neddyl block)

Screening results as filed in PubChem BioAssay.
